A short description of data set [1]: folding enthalpy; higher = less favourable; fluorescence melt of hairpins on a sequencing array, two-state fit. To be noted: sodium 0.088 M. In short, it runs like this: (§1)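 To match UV melts, fitted temperatures were raised by 9.35 °C. These fits were bootstrapped two-state models that gave melting temperature and folding enthalpy, combined by inverse variance over four replicates. The input was normalised Cy3 fluorescence of library hairpins with annealed Cy3 and quencher oligos on a sequenced MiSeq flow cell, imaged in 50 mM Na-HEPES pH 8.0, 25 mM NaCl in 2.5 °C steps up to 60 °C.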

A short description of data set [2]: melting temperature; fluorescence melt of hairpins on a sequencing array, two-state fit, raised by 9.35 °C to match UV melts. As to conditions: sodium 0.088 M. A digest of the protocol:
as §1

With GCGATCAATCGC ((((....)))), in data set [1], the folding enthalpy was -24.9 kcal/mol. For the same sequence, the Tm in data set [2] is 51.1 °C.

With GCGATCACTCGC ((((....)))), in data set [1], the folding enthalpy was -26 kcal/mol. Further, the Tm in data set [2] was 47.2 °C.

In the case of GCGATCAGTCGC ((((....)))), the folding enthalpy in data set [1] was -23.2 kcal/mol. Besides, in data set [2], the Tm turned out to be 49.3 °C.

Consider GCGATCCGAAAGGAACGC (((.(((....))).))), for which the folding enthalpy in data set [1] is -40 kcal/mol. The Tm in data set [2] came to 66.8 °C.

For GCGATCGAAAGATTGCGC ((((((....)))..))), the folding enthalpy in data set [1] is -39.6 kcal/mol. For the same sequence, the Tm in data set [2] is 57.2 °C.

For GCGATCGCTCGC ((((....)))), the folding enthalpy in data set [1] was -24.2 kcal/mol. For the same sequence, in data set [2], the Tm stood at 49.6 °C.

Consider GCGATCTGTCGC ((((....)))), for which the folding enthalpy in data set [1] was -33.5 kcal/mol. Also, the Tm in data set [2] stood at 51.6 °C.

Turning to GCGATGCGAAAGCAATGC ((..(((....)))..)), the folding enthalpy in data set [1] is -18.2 kcal/mol. In addition, the Tm in data set [2] was 53.1 °C.

Consider GCGATGCGAAAGCAGGGC ((..(((....)))..)), for which, in data set [1], the folding enthalpy is -20.4 kcal/mol. Further, in data set [2], the Tm came out at 61.4 °C.

In the case of GCGATGCGAAAGCGTTGC ((.(.((....)).).)), in data set [1], the folding enthalpy is -25.9 kcal/mol. The Tm in data set [2] came out at 57.2 °C.

GCGATTAATCGC ((((....)))): the folding enthalpy in data set [1] is -29.4 kcal/mol. The Tm in data set [2] was determined as 56.1 °C.

GCGATTCGAAAGAACGC (((.(((....)))))): the folding enthalpy in data set [1] is -30.2 kcal/mol. Besides, the Tm in data set [2] is 52.8 °C.

Take GCGATTGATCGC ((((....)))): the folding enthalpy in data set [1] is -31.5 kcal/mol. Besides, the Tm in data set [2] is 53.1 °C.

As to GCGATTGGAAACAATCAC (.(((((....))))).), the folding enthalpy in data set [1] is -19.7 kcal/mol. For the same sequence, in data set [2], the Tm is 40 °C.

Turning to GCGATTGGAAACAATCGC (((((((....))))))), the folding enthalpy in data set [1] was -39.5 kcal/mol. For the same sequence, the Tm in data set [2] stood at 69 °C.

For GCGATTGGAAACAGTCGC ((((.((....)).)))), the folding enthalpy in data set [1] was -42 kcal/mol. Moreover, the Tm in data set [2] turned out to be 54.2 °C.

With GCGATTGGAAACGATCGC (((((.(....).))))), in data set [1], the folding enthalpy was -49 kcal/mol. Moreover, the Tm in data set [2] was 56.4 °C.

Consider GCGCAAACGAAAGTTCGC (((..(((....)))))), for which the folding enthalpy in data set [1] was -22.6 kcal/mol. In data set [2], the Tm is 46.7 °C.

For the sequence GCGCACGAAAGTGTTCGC ((((((....)))..))), the folding enthalpy in data set [1] is -22.1 kcal/mol. In data set [2], the Tm stood at 48.2 °C.

For GCGCACGGAAACGTGCAC (.(((((....))))).), the folding enthalpy in data set [1] was -10.1 kcal/mol. The Tm in data set [2] stood at 52.2 °C.

With GCGCAGCGAAAGCAACGC (((..((....))..))), the folding enthalpy in data set [1] was -10.2 kcal/mol. Besides, the Tm in data set [2] worked out at 49.6 °C.

Regarding GCGCAGCGAAAGCAGTGC ((.(.((....)).).)), in data set [1], the folding enthalpy was -12 kcal/mol. In data set [2], the Tm was 54.4 °C.

Take GCGCAGCGAAAGCGACGC (((..((....))..))): the folding enthalpy in data set [1] was -15.8 kcal/mol. Further, the Tm in data set [2] was determined as 57.6 °C.

On to GCGCAGCGAAAGCGCCGC (((..((....))..))), for which the folding enthalpy in data set [1] was -13.1 kcal/mol. Besides, the Tm in data set [2] is 59.4 °C.

As for GCGCAGCGAAAGCGGGGC ((.(.((....)).).)), the folding enthalpy in data set [1] was -14.3 kcal/mol. Also, in data set [2], the Tm turned out to be 57.6 °C.

For the sequence GCGCAGCGAAAGCTAGGC ((..(((....)))..)), in data set [1], the folding enthalpy is -5.67 kcal/mol. Also, the Tm in data set [2] was determined as 39.7 °C.

GCGCAGCGAAAGCTCGC (((.(((....)))))): the folding enthalpy in data set [1] is -15.8 kcal/mol. In data set [2], the Tm is 63.3 °C.

For the sequence GCGCAGCGAAAGCTCGGC ((..(((....)))..)), the folding enthalpy in data set [1] is -7.59 kcal/mol. Further, in data set [2], the Tm is 40.3 °C.

Consider GCGCAGCGAAAGCTTAGC ((..(((....)))..)), for which the folding enthalpy in data set [1] is -9.17 kcal/mol. Further, the Tm in data set [2] was determined as 40.5 °C.

For GCGCAGCGAAAGCTTGGC ((..(((....)))..)), the folding enthalpy in data set [1] is -6.35 kcal/mol. Moreover, in data set [2], the Tm turned out to be 38.5 °C.

As for GCGCAGGGAAACCCGCGC ((((.((....)).)))), the folding enthalpy in data set [1] is -34 kcal/mol. Moreover, the Tm in data set [2] came to 66.8 °C.

Regarding GCGCAGGGAAACCTGTGC ((.((((....)))).)), the folding enthalpy in data set [1] was -28 kcal/mol. The Tm in data set [2] stood at 57.7 °C.

Turning to GCGCATCCGAAAGGACGC (((..(((....)))))), the folding enthalpy in data set [1] was -20.5 kcal/mol. Also, the Tm in data set [2] stood at 50.2 °C.

Turning to GCGCATGGAAACGTGTGC ((.((.(....).)).)), the folding enthalpy in data set [1] is -36.7 kcal/mol. Further, the Tm in data set [2] stood at 46.6 °C.

Turning to GCGCCAGGAAACCGACGC (((.(.(....).).))), the folding enthalpy in data set [1] is -29.5 kcal/mol. Also, the Tm in data set [2] amounted to 39.4 °C.

For the sequence GCGCCCGAAAGGGAACGC ((((((....)))..))), in data set [1], the folding enthalpy is -33.4 kcal/mol. Further, the Tm in data set [2] was 54.7 °C.

GCGCCCGAAAGGGATCGC ((((((....)))..))): the folding enthalpy in data set [1] was -20.4 kcal/mol. For the same sequence, the Tm in data set [2] came out at 51.8 °C.

For the origin of these results see the array DNA melting data of Ke et al. (doi:10.1101/2024.01.08.574731).
